Laboratory results published in ChEMBL document CHEMBL5247599, “New β-arylchalcogeno amines with procognitive properties targeting Carbonic Anhydrases and Monoamine Oxidases” (Eur J Med Chem, 2022).
Active and inactive are the calls of the source. The calls are words filed in the database; no cut-off is given here.

Columns and labels:
[1] = target: Carbonic anhydrase 5A, mitochondrial (Homo sapiens) (UniProt P35218); assay: Binding affinity to human CA5a by phenol red dye based stopped flow CO2 hydration assay; conditions: filed as activator
Sequence of Carbonic anhydrase 5A, mitochondrial (Homo sapiens) (P35218 whole entry, canonical isoform): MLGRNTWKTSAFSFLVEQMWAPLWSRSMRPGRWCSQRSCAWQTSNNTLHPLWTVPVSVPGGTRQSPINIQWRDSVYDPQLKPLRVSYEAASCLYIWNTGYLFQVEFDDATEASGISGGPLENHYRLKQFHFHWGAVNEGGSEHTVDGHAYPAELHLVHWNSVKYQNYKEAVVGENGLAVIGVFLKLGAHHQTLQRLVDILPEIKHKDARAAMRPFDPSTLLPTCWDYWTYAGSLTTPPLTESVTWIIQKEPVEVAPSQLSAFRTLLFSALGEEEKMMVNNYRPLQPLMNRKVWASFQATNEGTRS
How it was run: (§1)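 Purified recombinant human CA isoforms. CA-catalysed CO2 hydration was followed by stopped-flow with phenol red at 557 nm, taking initial rates over 10–100 s from at least six traces of the first 5–10% of reaction. Uncatalysed rates were subtracted. Activator stocks were 0.1 mM in deionised water, diluted down to 0.1 nM in assay buffer. K_A came from non-linear least-squares Michaelis–Menten fitting.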

[2] = target: Carbonic anhydrase 14 (Homo sapiens) (UniProt Q9ULX7); assay: Binding affinity to human CA14 by phenol red dye based stopped flow CO2 hydration assay; conditions: filed as activator; how it was run: as §1
Sequence of Carbonic anhydrase 14 (Homo sapiens) (Q9ULX7 whole entry): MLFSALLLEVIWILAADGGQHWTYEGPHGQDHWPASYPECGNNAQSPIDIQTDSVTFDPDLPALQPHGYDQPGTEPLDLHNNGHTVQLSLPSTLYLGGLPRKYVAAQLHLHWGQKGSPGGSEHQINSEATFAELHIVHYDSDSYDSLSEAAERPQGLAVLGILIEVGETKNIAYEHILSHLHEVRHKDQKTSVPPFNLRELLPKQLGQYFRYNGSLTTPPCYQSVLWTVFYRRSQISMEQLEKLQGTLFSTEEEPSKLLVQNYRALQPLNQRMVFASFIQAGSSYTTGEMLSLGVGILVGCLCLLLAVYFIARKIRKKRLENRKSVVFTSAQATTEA

[3] = target: T1, Amine oxidase [flavin-containing] B (Homo sapiens, UniProt P27338)
T1 sequence (P27338 whole entry): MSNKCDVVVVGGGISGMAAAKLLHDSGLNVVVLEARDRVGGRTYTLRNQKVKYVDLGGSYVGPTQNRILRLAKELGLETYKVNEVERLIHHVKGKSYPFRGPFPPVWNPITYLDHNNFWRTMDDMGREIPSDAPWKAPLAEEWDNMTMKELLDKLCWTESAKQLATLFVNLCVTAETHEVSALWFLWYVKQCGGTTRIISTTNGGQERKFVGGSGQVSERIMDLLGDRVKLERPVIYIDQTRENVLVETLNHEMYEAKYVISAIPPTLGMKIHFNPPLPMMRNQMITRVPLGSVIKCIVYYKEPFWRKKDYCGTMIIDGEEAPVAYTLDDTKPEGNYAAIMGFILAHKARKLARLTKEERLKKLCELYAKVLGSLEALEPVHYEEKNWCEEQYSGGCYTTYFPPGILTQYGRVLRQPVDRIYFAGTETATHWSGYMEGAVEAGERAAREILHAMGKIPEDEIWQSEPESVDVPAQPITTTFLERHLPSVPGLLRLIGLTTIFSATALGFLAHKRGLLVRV

[4] = target: Carbonic anhydrase 13 (Homo sapiens) (UniProt Q8N1Q1); assay: Binding affinity to human CA13 by phenol red dye based stopped flow CO2 hydration assay; conditions: filed as activator; how it was run: as §1
Sequence of Carbonic anhydrase 13 (Homo sapiens) (Q8N1Q1 whole entry, looked up): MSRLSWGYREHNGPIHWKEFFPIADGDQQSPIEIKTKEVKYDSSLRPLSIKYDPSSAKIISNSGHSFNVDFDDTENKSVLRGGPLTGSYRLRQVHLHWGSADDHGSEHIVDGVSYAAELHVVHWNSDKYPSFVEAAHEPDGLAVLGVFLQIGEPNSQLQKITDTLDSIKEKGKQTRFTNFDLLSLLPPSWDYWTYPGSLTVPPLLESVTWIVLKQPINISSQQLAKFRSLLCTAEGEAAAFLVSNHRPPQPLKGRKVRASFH

[5] = target: Carbonic anhydrase 9 (Homo sapiens) (UniProt Q16790); assay: Binding affinity to human CA9 by phenol red dye based stopped flow CO2 hydration assay; conditions: filed as activator; how it was run: as §1
[6] = target: Carbonic anhydrase 7 (Homo sapiens) (UniProt P43166); assay: Binding affinity to human CA7 by phenol red dye based stopped flow CO2 hydration assay; conditions: filed as activator; how it was run: as §1
Sequence of Carbonic anhydrase 7 (Homo sapiens) (P43166 whole entry): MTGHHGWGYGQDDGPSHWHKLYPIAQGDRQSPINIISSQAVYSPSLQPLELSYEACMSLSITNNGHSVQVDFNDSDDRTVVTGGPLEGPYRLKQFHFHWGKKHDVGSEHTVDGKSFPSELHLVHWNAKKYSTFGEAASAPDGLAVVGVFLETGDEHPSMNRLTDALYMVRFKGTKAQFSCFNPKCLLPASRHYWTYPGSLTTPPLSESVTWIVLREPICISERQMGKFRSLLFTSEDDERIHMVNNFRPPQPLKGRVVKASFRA

[7] = target: T2, Amine oxidase [flavin-containing] A (Homo sapiens, UniProt P21397); assay: Inhibition of human recombinant MAO-A assessed as inhibition of 4-hydroxyquinoline formation using kynuramine as substrate by fluorescence spectrophotometry analysis
T2 sequence (P21397 whole entry): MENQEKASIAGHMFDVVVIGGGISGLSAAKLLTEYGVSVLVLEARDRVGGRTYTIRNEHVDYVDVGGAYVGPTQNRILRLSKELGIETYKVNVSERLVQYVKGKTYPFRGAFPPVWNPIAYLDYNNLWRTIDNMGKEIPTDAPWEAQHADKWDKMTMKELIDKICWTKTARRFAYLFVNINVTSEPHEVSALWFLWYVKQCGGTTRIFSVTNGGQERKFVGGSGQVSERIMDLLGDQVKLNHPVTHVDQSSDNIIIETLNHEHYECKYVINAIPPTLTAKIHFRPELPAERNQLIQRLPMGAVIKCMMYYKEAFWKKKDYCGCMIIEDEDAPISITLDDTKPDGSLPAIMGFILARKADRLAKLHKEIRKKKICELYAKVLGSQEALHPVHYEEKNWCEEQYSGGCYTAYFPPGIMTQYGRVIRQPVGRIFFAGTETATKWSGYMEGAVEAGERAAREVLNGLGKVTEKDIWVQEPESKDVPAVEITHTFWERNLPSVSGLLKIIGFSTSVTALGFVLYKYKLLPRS
How it was run: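 Recombinant human MAO-A with kynuramine as substrate. The 4-hydroxyquinoline product was quantified by fluorescence spectrophotometry, and IC50 values were determined.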

[8] = target: Carbonic anhydrase 4 (Homo sapiens) (UniProt P22748); assay: Binding affinity to human CA4 by phenol red dye based stopped flow CO2 hydration assay; conditions: filed as activator; how it was run: as §1
Sequence of Carbonic anhydrase 4 (Homo sapiens) (P22748 whole entry): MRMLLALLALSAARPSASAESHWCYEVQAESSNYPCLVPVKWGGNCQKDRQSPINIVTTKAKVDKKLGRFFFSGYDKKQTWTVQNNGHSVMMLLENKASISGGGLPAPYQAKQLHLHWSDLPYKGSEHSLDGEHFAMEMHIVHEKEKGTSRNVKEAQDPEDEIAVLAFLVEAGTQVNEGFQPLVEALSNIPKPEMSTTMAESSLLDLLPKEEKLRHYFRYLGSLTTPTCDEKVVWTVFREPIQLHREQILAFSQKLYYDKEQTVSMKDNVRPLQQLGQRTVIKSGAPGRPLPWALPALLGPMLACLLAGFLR

[9] = target: Carbonic anhydrase 1 (Homo sapiens) (UniProt P00915); assay: Binding affinity to human CA1 by phenol red dye based stopped flow CO2 hydration assay; conditions: filed as activator; how it was run: as §1
Sequence of Carbonic anhydrase 1 (Homo sapiens) (P00915 2-261 limits assumed): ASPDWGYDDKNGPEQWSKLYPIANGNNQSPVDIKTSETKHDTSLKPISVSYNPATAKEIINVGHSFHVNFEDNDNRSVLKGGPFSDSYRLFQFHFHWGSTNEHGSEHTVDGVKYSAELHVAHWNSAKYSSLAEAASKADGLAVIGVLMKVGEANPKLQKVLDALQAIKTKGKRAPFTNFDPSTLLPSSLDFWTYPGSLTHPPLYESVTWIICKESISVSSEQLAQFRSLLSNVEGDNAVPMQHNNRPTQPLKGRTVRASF

[10] = target: Carbonic anhydrase 5B, mitochondrial (Homo sapiens) (UniProt Q9Y2D0); assay: Binding affinity to human CA5b by phenol red dye based stopped flow CO2 hydration assay; conditions: filed as activator; how it was run: as §1
Sequence of Carbonic anhydrase 5B, mitochondrial (Homo sapiens) (Q9Y2D0 whole entry): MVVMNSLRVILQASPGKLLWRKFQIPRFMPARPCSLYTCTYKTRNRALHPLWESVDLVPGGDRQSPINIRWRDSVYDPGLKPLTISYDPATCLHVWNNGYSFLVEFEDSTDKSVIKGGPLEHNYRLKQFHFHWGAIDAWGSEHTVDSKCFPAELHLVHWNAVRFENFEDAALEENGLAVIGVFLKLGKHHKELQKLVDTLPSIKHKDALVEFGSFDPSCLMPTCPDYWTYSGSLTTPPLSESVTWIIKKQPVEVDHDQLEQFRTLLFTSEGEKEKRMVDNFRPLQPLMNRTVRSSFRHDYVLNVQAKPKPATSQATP

[11] = target: Carbonic anhydrase 6 (Homo sapiens) (UniProt P23280); assay: Binding affinity to human CA6 by phenol red dye based stopped flow CO2 hydration assay; conditions: filed as activator; how it was run: as §1
Sequence of Carbonic anhydrase 6 (Homo sapiens) (P23280 whole entry): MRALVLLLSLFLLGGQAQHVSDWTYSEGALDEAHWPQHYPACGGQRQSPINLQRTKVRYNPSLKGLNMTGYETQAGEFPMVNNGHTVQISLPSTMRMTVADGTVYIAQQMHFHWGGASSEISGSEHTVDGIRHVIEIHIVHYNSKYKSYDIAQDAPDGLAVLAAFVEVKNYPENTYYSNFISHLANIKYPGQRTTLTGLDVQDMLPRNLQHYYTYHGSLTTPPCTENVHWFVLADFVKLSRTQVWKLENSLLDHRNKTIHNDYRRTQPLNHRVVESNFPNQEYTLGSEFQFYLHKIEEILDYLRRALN

[12] = target: Carbonic anhydrase 12 (Homo sapiens) (UniProt O43570); assay: Binding affinity to human CA12 by phenol red dye based stopped flow CO2 hydration assay; conditions: filed as activator; how it was run: as §1
Sequence of Carbonic anhydrase 12 (Homo sapiens) (O43570 whole entry): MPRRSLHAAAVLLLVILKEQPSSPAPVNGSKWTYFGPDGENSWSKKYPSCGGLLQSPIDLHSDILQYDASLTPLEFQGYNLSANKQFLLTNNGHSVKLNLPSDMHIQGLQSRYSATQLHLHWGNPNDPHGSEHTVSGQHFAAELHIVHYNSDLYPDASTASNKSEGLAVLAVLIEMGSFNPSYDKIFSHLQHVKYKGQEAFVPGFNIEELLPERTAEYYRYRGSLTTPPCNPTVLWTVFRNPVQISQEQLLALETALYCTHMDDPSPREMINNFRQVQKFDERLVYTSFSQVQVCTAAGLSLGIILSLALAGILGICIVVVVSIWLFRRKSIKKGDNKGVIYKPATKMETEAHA

[13] = target: Carbonic anhydrase 3 (Homo sapiens) (UniProt P07451); assay: Binding affinity to human CA3 by phenol red dye based stopped flow CO2 hydration assay; conditions: filed as activator; how it was run: as §1
Sequence of Carbonic anhydrase 3 (Homo sapiens) (P07451 whole entry): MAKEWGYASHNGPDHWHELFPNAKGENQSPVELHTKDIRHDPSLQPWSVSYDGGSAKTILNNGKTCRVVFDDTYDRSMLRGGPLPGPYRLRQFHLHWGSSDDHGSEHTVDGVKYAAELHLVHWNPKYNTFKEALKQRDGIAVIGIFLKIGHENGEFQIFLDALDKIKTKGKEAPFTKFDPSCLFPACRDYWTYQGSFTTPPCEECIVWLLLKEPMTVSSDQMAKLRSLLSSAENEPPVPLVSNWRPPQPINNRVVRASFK

[14] = target: Carbonic anhydrase 2 (Homo sapiens) (UniProt P00918); assay: Binding affinity to human CA2 by phenol red dye based stopped flow CO2 hydration assay; how it was run: as §1
Mus musculus [15] = assay: Pro-cognitive activity in C57Bl6 mouse assessed as attenuation of long-term memory deficit by measuring increase in exploration time for novel object by measuring discrimination index at 50 nmol/uL, icv measured after 24 hrs by novel object recognition test; format: functional
How it was run: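 Novel object recognition in adult male C57Bl6 mice. Habituation was 10 min in an empty arena. Twenty-four hours later, mice explored two identical objects for 5 min, then received an immediate 5 µL lateral-ventricle infusion at 1 µL/min. A 5-min retention test with one familiar and one novel object followed 24 h later. Scores were % exploration time and DI = (tN−tF)/(tN+tF).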

Mus musculus [16] = assay: Pro-cognitive activity in C57Bl6 mouse assessed as attenuation of long-term memory deficit by measuring increase in exploration time for novel juvenile by measuring discrimination index at 50 nmol/uL, icv measured after 48 hrs by novel object recognition test; format: functional
How it was run: (§2)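 Social recognition in adult male C57Bl6 mice with intracerebroventricular cannulae. Habituation was 10 min with two empty cups. Twenty-four hours later, a novel 3–4-week-old juvenile was placed under one cup for 10 min of exploration, followed immediately by a 5 µL infusion at 1 µL/min. Retention 48 h later offered familiar versus novel juvenile, scoring snout-to-cup contact. DI = (tN−tF)/(tN+tF).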

Mus musculus [17] = assay: Pro-cognitive activity in C57Bl6 mouse assessed as attenuation of long-term memory deficit by measuring increase in exploration time for novel juvenile by measuring discrimination index at 25 nmol/uL, icv measured after 48 hrs by novel object recognition test; format: functional; how it was run: as §2
Mus musculus [18] = assay: Pro-cognitive activity in C57Bl6 mouse assessed as attenuation of long-term memory deficit by measuring increase in exploration time for novel juvenile at 50 nmol/uL, icv measured after 48 hrs by novel object recognition test; format: functional, organism-based
How it was run: (§3)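 Male adult C57Bl6 mice (8–9 weeks), lateral-ventricle cannula implanted 7 days earlier. Social recognition: 10-min habituation to arena with two empty cups; 24 h later 10-min acquisition with an unfamiliar juvenile (3–4 weeks) under one wire cup. Immediately after, 5 µL i.c.v. infusion at 1 µL/min. Retention at 48 h with familiar and novel juvenile; percentage time exploring each cup (snout-to-cup contact).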

Mus musculus [19] = assay: Pro-cognitive activity in C57Bl6 mouse assessed as attenuation of long-term memory deficit by measuring increase in exploration time for novel object by measuring discrimination index at 25 nmol/uL, icv measured after 24 hrs by novel object recognition test
Mus musculus [20] = assay: Pro-cognitive activity in C57Bl6 mouse assessed as attenuation of long-term memory deficit by measuring increase in exploration time for novel juvenile at 25 nmol/uL, icv measured after 48 hrs by novel object recognition test; format: functional, organism-based; how it was run: as §3
Mus musculus [21] = assay: Pro-cognitive activity in C57Bl6 mouse assessed as attenuation of long-term memory deficit by measuring increase in exploration time for novel object at 50 nmol/uL, icv measured after 24 hrs by novel object recognition test; format: functional, organism-based
How it was run: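 Male adult C57Bl6 mice (8–9 weeks), lateral-ventricle cannula implanted one week before. 10-min habituation to empty open-field arena; 24 h later, 5-min acquisition with two identical objects, followed immediately by 5 µL i.c.v. infusion at 1 µL/min. 5-min retention test 24 h after acquisition with one familiar and one novel object; percentage exploration time per object, two-way ANOVA with Bonferroni.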

Q: Which results are given for COc1ccc([Te]CC(C)N)cc1 (stereo not given)?
A: Ka [1]: 3.3 µM; Ka [2]: 9.5 µM; IC50 [3]: 84.2 µM; Ka [4]: 38.2 µM; Ka [5]: 47.9 µM; Ka [6]: 44.9 µM; IC50 [7]: 14 µM; Ka [8]: 8.2 µM; Ka [9]: 4.6 µM; Ka [10]: 22.5 µM; Ka [11]: 37.8 µM; Ka [12]: 52.8 µM; Ka [13]: 77.3 µM; Ka [14]: > 100 µM

Q: CC(N)C[Se]c1ccc(N(C)C)cc1 (stereo not given) was tested. Which Ka [1] did it give?
A: Its Ka is 14 µM.

Q: What about the Ka [2] of the same compound?
A: The Ka was 6.7 µM.

Q: What about the IC50 [3] of the same compound?
A: The IC50 was 21.3 µM.

Q: And the Ka [4]?
A: The Ka was 44.1 µM.

Q: What about the Ka [5] of the same compound?
A: The Ka was 70.1 µM.

Q: And the Ka [6]?
A: Its Ka is 12.1 µM.

Q: What about the IC50 [7] of the same compound?
A: Its IC50 is 7.15 µM.

Q: And the Ka [8]?
A: The Ka was 9.4 µM.

Q: And the Ka [9]?
A: Its Ka is 22.1 µM.

Q: And the Ka [10]?
A: The Ka was 21.8 µM.

Q: What about the Ka [11] of the same compound?
A: Its Ka is 76.5 µM.

Q: And the Ka [12]?
A: Its Ka is 58.5 µM.

Q: And the Ka [13]?
A: The Ka was 72.6 µM.

Q: And the Ka ([14]; filed as activator)?
A: Its Ka is 45.1 µM.

Q: Which results are given for CC(N)CSc1ccccc1Br (stereo not given)?
A: Ka [1]: 13.3 µM; Ka [2]: 3.6 µM; IC50 [3]: 64.8 µM; Ka [4]: 90.9 µM; Ka [5]: 56.6 µM; Ka [6]: 23.2 µM; IC50 [7]: 0.724 µM; Ka [8]: 2.4 µM; Ka [9]: 9.5 µM; Ka [10]: 12.8 µM; Ka [11]: 55.9 µM; Ka [12]: 46.7 µM; Ka [13]: 70.8 µM; Ka [14]: > 100 µM

Q: For Cc1ccc([Se]CC(C)N)cc1 (stereo not given), which Ka [1] is on record?
A: Its Ka is 9.1 µM.

Q: And the Ka [2]?
A: Its Ka is 8.3 µM.

Q: And the IC50 [3]?
A: The IC50 was 36.5 µM.

Q: And the Ka [4]?
A: The Ka was 68.6 µM.

Q: And the Ka [5]?
A: The Ka was 82.5 µM.

Q: What about the Ka [6] of the same compound?
A: Its Ka is 10.4 µM.

Q: What about the IC50 [7] of the same compound?
A: Its IC50 is 2.03 µM.

Q: What about the Ka [8] of the same compound?
A: Its Ka is 2.2 µM.

Q: And the Ka [9]?
A: Its Ka is 5.2 µM.

Q: What about the Ka [10] of the same compound?
A: Its Ka is 15.7 µM.

Q: What about the Ka [11] of the same compound?
A: The Ka was 30.5 µM.

Q: And the Ka [12]?
A: The Ka was 89.7 µM.

Q: What about the Ka [13] of the same compound?
A: Its Ka is 20.3 µM.

Q: What about the Ka [14] of the same compound?
A: The Ka was greater than 100 µM.

Q: What does the source list for CC(N)CSc1cccc(Br)c1 (stereo not given)?
A: Ka [1]: 12.9 µM; Ka [2]: 2.9 µM; Ka [4]: 49.3 µM; Ka [5]: 77.9 µM; Ka [6]: 11.4 µM; IC50 [7]: 7.82 µM; Ka [8]: 2.2 µM; Ka [9]: 13.5 µM; Ka [10]: 11.5 µM; Ka [11]: 30.9 µM; Ka [12]: 87.9 µM; Ka [13]: 91.7 µM; Ka [14]: > 100 µM

Q: What does the source list for Cc1ccccc1[Se]CC(C)N (stereo not given)?
A: Ka [1]: 20 µM; Ka [2]: 4.7 µM; IC50 [3]: 16.7 µM; Ka [4]: 49.3 µM; Ka [5]: 83.3 µM; Ka [6]: 14.2 µM; IC50 [7]: 5.17 µM; Ka [8]: 2.7 µM; Ka [9]: 12.1 µM; Ka [10]: 23.7 µM; Ka [11]: 71.6 µM; Ka [12]: 51.8 µM; Ka [13]: 54.1 µM; Ka [14]: > 100 µM

Q: Which results are given for N[C@H](Cc1ccccc1)C(=O)O [D-PHENYLALANINE]?
A: Activity_index (Mus musculus [15]): 0.375; Activity_index (Mus musculus [16]): 0.291; Activity_index (Mus musculus [17]): 0.009; Activity (Mus musculus [18]): Active; Activity_index (Mus musculus [19]): 0.075; Activity (Mus musculus [20]): inactive; Activity (Mus musculus [21]): Active
